Consider 24 compounds from ChEMBL document CHEMBL2016518, “Structure-activity relationships of cyanoquinolines with corrector-potentiator activity in ΔF508 cystic fibrosis transmembrane conductance regulator protein” (J Med Chem, 2012).

The term EC50 denotes the midpoint of the concentration-response curve. Broadly, the Vmax is the rate approached at saturating substrate.

Active and inactive are the calls of the source. No cut-off for these calls is given here.

Assay type in all cases: cell-based
The nature of test [1]: Potentiation of genistein-induced human CFTR delta F508 mutant gating activity expressed in forskolin-stimulated FRT cells assessed as increase in iodine influx measured as decrease in YFP fluorescence after 24 hrs at 27 degC. The essentials: (§1)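 Potentiator plate-reader assay. FRT cells coexpressing human ΔF508-CFTR and YFP-H148Q/I152L, grown 18−24 h at 37 °C, then rescued 18−24 h at 27 °C. Cells are washed, then given 10 min of forskolin 20 μM plus compound in PBS (eight concentrations, 0−50 μM final). I⁻ influx comes from the YFP quench after iodide addition (2 s baseline, 12 s), by exponential regression. Controls are DMSO and genistein. EC50/Vmax come from four-parameter logistic fits; triplicate.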

For test [2], the target named is Cystic fibrosis transmembrane conductance regulator (Homo sapiens, UniProt P13569). The test can be described thus: (§2) Activity at human CFTR delta F508 mutant expressed in forskolin-stimulated FRT cells assessed as increase in iodine influx measured as decrease in YFP fluorescence after 18 to 24 hrs at 37 degC in presence of genistein. Particulars: frt. In a few lines:
(§3)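 Corrector plate-reader assay. FRT cells stably coexpressing human ΔF508-CFTR and YFP-H148Q/I152L, grown 24 h at 37 °C, then exposed to compound for 16−20 h (up to 25 μM, eight concentrations). Cells are washed, then given forskolin 20 μM plus genistein 50 μM in PBS for 20 min. I⁻ influx comes from the YFP quench recorded 2 s baseline plus 12 s after iodide addition, fitted by exponential regression. Controls are DMSO vehicle and a reference corrector. EC50/Vmax come from four-parameter logistic fits; triplicate.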

The target of test [3] is Cystic fibrosis transmembrane conductance regulator (Homo sapiens, UniProt P13569, F508DEL). The test is described as §2. In a few lines: as §3
In test [4] the test system is FRT. The test can be described thus: Potentiation of genistein-induced human CFTR delta F508 mutant gating activity expressed in forskolin-stimulated FRT cells assessed as increase in iodine influx measured as decrease in YFP fluorescence after 24 hrs at 27 degC relative to control. The essentials:
as §1

In test [5] the test system is Cystic fibrosis transmembrane conductance regulator (Homo sapiens), P13569 [F508del]. The test can be described thus: Activity at human CFTR delta F508 mutant expressed in forskolin-stimulated basolateral membrane permeabilized FRT cells assessed as increase in apical chloride current at 10 uM after 18 to 24 hrs at 37 degC by short-circuit assay in presence of genistein. In a few lines:
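Short-circuit current. ΔF508-CFTR FRT cells are cultured 7−9 days on permeable inserts, then given compound for 18−24 h at 37 °C. Apical Cl⁻ current is recorded after basolateral permeabilization under an apical-to-basolateral Cl⁻ gradient. Forskolin 20 μM and genistein 50 μM are added, followed by CFTRinh-172 10 μM.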

Test [6] deals with FRT. The test can be described thus: Potentiation of genistein-induced human CFTR delta F508 mutant gating activity expressed in forskolin-stimulated basolateral membrane permeabilized FRT cells assessed as increase in apical chloride current at 3 to 100 uM after 24 hrs at 27 degC by short-circuit assay. In a few lines: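 Short-circuit current. ΔF508-CFTR FRT cells are cultured 7−9 days on permeable inserts and temperature-rescued 18−24 h at 27 °C. Apical Cl⁻ current is recorded in basolateral-permeabilized monolayers under an apical-to-basolateral Cl⁻ gradient. Forskolin 20 μM is added, then test compound, with CFTRinh-172 10 μM at the end.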

[7] abbreviates: Homo sapiens, FRT, 24 h, read-out: EC50.

Cystic fibrosis transmembrane conductance regulator (Homo sapiens, UniProt P13569, F508DEL), sequence (P13569 as listed by the source): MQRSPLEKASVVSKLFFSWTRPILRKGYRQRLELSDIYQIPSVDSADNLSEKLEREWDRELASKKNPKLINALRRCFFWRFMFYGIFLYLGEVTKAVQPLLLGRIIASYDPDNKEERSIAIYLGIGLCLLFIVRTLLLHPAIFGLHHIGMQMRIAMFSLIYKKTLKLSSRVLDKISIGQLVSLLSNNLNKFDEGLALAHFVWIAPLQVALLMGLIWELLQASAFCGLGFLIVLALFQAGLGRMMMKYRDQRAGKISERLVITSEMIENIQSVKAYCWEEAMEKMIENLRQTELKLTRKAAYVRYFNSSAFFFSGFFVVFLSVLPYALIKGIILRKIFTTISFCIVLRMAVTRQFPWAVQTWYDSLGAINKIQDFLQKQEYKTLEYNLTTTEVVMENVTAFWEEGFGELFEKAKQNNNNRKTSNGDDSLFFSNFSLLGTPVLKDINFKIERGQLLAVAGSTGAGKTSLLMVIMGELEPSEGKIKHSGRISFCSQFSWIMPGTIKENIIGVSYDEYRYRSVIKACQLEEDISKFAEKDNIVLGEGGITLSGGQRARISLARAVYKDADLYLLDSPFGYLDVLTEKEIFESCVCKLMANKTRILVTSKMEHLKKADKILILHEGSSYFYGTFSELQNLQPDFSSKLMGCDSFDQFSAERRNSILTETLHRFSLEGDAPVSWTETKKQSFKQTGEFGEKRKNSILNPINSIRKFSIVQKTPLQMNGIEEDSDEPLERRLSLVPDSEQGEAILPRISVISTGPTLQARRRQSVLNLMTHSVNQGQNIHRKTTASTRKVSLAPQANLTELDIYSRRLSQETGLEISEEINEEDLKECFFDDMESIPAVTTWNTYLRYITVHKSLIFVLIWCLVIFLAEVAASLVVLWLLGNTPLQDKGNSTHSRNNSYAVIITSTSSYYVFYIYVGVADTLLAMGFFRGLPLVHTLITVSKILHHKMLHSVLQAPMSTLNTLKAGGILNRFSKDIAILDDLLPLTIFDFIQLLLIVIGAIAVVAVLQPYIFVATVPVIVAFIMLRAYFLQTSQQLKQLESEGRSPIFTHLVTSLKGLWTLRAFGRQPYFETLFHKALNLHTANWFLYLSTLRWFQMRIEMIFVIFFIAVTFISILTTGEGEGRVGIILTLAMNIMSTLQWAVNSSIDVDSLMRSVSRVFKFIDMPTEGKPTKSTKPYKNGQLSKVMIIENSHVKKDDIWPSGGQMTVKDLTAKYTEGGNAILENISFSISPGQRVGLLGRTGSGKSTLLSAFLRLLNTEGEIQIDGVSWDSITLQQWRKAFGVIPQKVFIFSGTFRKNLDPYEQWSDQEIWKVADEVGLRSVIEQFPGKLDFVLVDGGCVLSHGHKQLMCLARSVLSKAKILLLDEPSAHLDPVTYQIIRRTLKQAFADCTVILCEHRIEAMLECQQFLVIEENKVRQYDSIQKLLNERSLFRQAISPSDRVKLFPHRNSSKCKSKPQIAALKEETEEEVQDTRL
Cystic fibrosis transmembrane conductance regulator (Homo sapiens, UniProt P13569), sequence (P13569 as listed by the source): as above
Cystic fibrosis transmembrane conductance regulator (Homo sapiens), P13569 [F508del], sequence (P13569 as listed by the source): as above

`Cc1cc(C)c2cc(C#N)c(N3CCN(C(=O)c4cccnc4)CC3)nc2c1`: the EC50 entry in test [1] (frt) and in test [2] was “Not Active” in each case.
`Cc1cc(C)c2cc(C#N)c(NCCNC(=O)c3cccnc3)nc2c1`: the EC50 in test [1] (setting [7]) was found to be 13.2 µM; in test [3], 2.7 µM. For the same compound, in the test with FRT [4], the Vmax came out at 242 µM/s.
`Cc1cc(C)c2cc(C#N)c(NCCNC(=O)c3ccccc3)nc2c1`: the EC50 was 10 µM in test [1] (setting [7]) and “Not Active” in test [2]. The Vmax in the test on FRT [4] was found to be 210 µM/s.
As to `COc1ccc(C(=O)NCCCNc2nc3cc(C)cc(C)c3cc2C#N)cc1`, the EC50 in test [1] (setting [7]) turned out to be 5 µM; in test [3], 4.3 µM. Besides, the Vmax in the test with FRT [4] stood at 231 µM/s.
As for `COc1cccc(C(=O)N2CCN(c3nc4cc(C)cc(C)c4cc3C#N)CC2)c1`, the figures for the EC50 in test [1] (setting [7]) and in test [2] were 1.2 µM and “Not Active”, respectively. Further, the Vmax in the test with FRT [4] was found to be 200 µM/s.
In the case of `Cc1cc(C)c2cc(C#N)c(NCCCNC(=O)c3ccncc3)nc2c1`, the EC50 in test [1] (setting [7]) was 13.2 µM; in test [3] it was 8.2 µM. The Vmax in the test on FRT [4] was 53 µM/s.
For `COc1ccc(C(=O)NCCNc2nc3cc(C)cc(C)c3cc2C#N)cc1OC`, in that order: 48 µM, 1.5 µM and 216 µM/s.
For `Cc1cc(C)c2cc(C#N)c(NCCNC(=O)c3ccncc3)nc2c1`, in that order: 10 µM, 7.3 µM and 220 µM/s.
For `COc1cccc(OC)c1C(=O)NCCNc1nc2cc(C)cc(C)c2cc1C#N`, in that order: 11.5 µM, 3.7 µM and 119 µM/s.
With `COc1cccc(C(=O)NCCCNc2nc3cc(C)cc(C)c3cc2C#N)c1`, the concentration for a half-maximal effect (EC50) in test [1] (setting [7]) and in test [3] was 4.6 µM in each case. In addition, in the test on FRT [4], the Vmax turned out to be 147 µM/s.
On to `Cc1cc(C)c2cc(C#N)c(NCCNC(=O)c3cnccn3)nc2c1`, for which the EC50 result in test [1] (frt) is “Not Active”; in test [3] it was 6.7 µM.
For the compound `COc1ccc(C(=O)NCCNc2nc3cc(C)cc(C)c3cc2C#N)c(OC)c1`, the results for the EC50 in test [1] (setting [7]) and in test [3] were 55 µM and 4.2 µM, respectively. The Vmax in the test on FRT [4] is 426 µM/s.
As for `Cc1cc(C)c2cc(C#N)c(NCCNC(=O)c3ccccn3)nc2c1`, the figures for the concentration for a half-maximal effect (EC50) in test [1] (setting [7]) and in test [2] were 1.2 µM and “Not Active”, respectively. Besides, the Vmax in the test on FRT [4] was 80 µM/s.
As to `Cc1cc(C)c2cc(C#N)c(N3CCN(C(=O)c4ccccn4)CC3)nc2c1`, the figures for the EC50 in test [1] (setting [7]) and in test [2] were 7.4 µM and “Not Active”, respectively. The Vmax in the test with FRT [4] is 102 µM/s.
For `COc1ccccc1C(=O)N1CCN(c2nc3cc(C)cc(C)c3cc2C#N)CC1`, in that order: 1 µM, “Not Active” and 129 µM/s.
Turning to `COc1ccccc1C(=O)NCCNc1nc2cc(C)cc(C)c2cc1C#N`, the EC50 in test [1] (setting [7]) is 2.3 µM; in test [3] it was 11 µM. The maximum rate (Vmax) in the test on FRT [4] was 154 µM/s.
For the compound `COc1cccc(C(=O)NCCNc2nc3cc(C)cc(C)c3cc2C#N)c1`, the figures for the EC50 in test [1] (setting [7]) and in test [3] were 5.9 µM and 2.2 µM, respectively. Also, the maximal velocity (Vmax) in the test with FRT [4] is 216 µM/s. For the same compound, the result (in test [5]; in the test on FRT [6]) was Active.
`COc1ccc(C(=O)NCCNc2nc3cc(C)cc(C)c3cc2C#N)nc1`: the EC50 stood at 3.4 µM in test [1] (setting [7]) and 2.7 µM in test [3]. Further, the Vmax in the test with FRT [4] worked out at 70 µM/s.
Regarding `COc1ccc(C(=O)N2CCN(c3nc4cc(C)cc(C)c4cc3C#N)CC2)cc1`, the EC50 in test [1] (setting [7]) was 1.3 µM; in test [2], “Not Active”. Moreover, in the test with FRT [4], the Vmax amounted to 281 µM/s.
Regarding `Cc1cc(C)c2cc(C#N)c(N3CCN(C(=O)c4ccncc4)CC3)nc2c1`, the EC50 entry in test [1] (frt) and in test [2] was “Not Active” each time.
In the case of `COc1ccc(C(=O)NCCNc2nc3cc(C)cc(C)c3cc2C#N)cc1`, the EC50 in test [1] (setting [7]) was determined as 4.1 µM; in test [3], 3 µM. In the test with FRT [4], the Vmax worked out at 181 µM/s. In addition, the result (in test [5]; with FRT [6]) was Active.
On to `COc1ccccc1C(=O)NCCCNc1nc2cc(C)cc(C)c2cc1C#N`, for which the results for the EC50 in test [1] (setting [7]) and in test [2] were 27.6 µM and “Not Active”, respectively. In the test on FRT [4], the Vmax stood at 254 µM/s.
Taken in the same sequence, the figures for `Cc1cc(C)c2cc(C#N)c(NCCCNC(=O)c3ccccn3)nc2c1` were 6.1 µM, “Not Active” and 233 µM/s.
Consider `Cc1cc(C)c2cc(C#N)c(NCCCNC(=O)c3cccnc3)nc2c1`, for which the EC50 turned out to be 16 µM in test [1] (setting [7]) and 3 µM in test [3]. Further, the maximum rate (Vmax) in the test on FRT [4] was 115 µM/s.
